Results taken from ChEMBL document CHEMBL2086248, “Synthesis of some novel 1-(2-naphthyl)-2-(imidazol-1-yl)ethanone oxime ester derivatives and evaluation of their anticonvulsant activity” (Eur J Med Chem, 2012).
Active and inactive are the calls of the source.

What was measured:
[1] = tested on: Mus musculus; test: Anticonvulsant activity in mouse assessed as protection against maximal electroshock-induced seizures at 30 mg/kg, ip after 0.5 hrs; assay type: functional, organism-based; design: dose 30 mg/kg
How it was run: (§1)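 Swiss albino mice (20-24 g) received an ip suspension in 30% aqueous PEG 400 and were tested 0.5 h and 4 h after dosing. Shock was delivered through corneal electrodes from a constant current unit, with 0.9% saline dropped into the eyes first. Protection meant abolition of the hind limb tonic extension. Scored as number protected/number tested, one mouse per dose and time.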

[2] = tested on: Mus musculus; test: Neurotoxicity in mouse assessed as motor impairment at 100 mg/kg, ip after 4 hrs by rotarod test; assay type: toxicity, organism-based; design: dose 100 mg/kg, route intraperitoneal; details: in vivo
How it was run: (§2)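 Swiss albino mice (20-24 g) were dosed ip with a suspension in 30% aqueous PEG 400 and tested 0.5 h or 4 h later. They were placed on a knurled wooden rod 1 inch in diameter, rotating at 6 rpm. Toxicity meant failure to stay on the rod for at least 1 min in each of three trials. Scored as number toxic/number tested (4 mice at 0.5 h, 2 at 4 h).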

[3] = tested on: Mus musculus; test: Anticonvulsant activity in mouse assessed as protection against maximal electroshock-induced seizures at 100 mg/kg, ip after 4 hrs; assay type: functional, organism-based; design: dose 100 mg/kg; how it was run: as §1
[4] = tested on: Mus musculus; test: Anticonvulsant activity in mouse assessed as protection against subcutaneous pentylenetetrazole-induced seizures at 300 mg/kg, ip after 0.5 hrs; assay type: functional, organism-based; design: dose 300 mg/kg
How it was run: (§3)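 Swiss albino mice (20-24 g) were dosed ip with a suspension in 30% aqueous PEG 400 and challenged 0.5 h or 4 h later. Protection meant no threshold seizure (clonic spasms lasting at least 5 s). Scored as number protected/number tested, one mouse per dose and time.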

[5] = tested on: Mus musculus; test: Anticonvulsant activity in mouse assessed as protection against subcutaneous pentylenetetrazole-induced seizures at 100 mg/kg, ip after 4 hrs; assay type: functional, organism-based; design: dose 100 mg/kg; how it was run: as §3
[6] = tested on: Mus musculus; test: Neurotoxicity in mouse assessed as motor impairment at 300 mg/kg, ip after 4 hrs by rotarod test; assay type: toxicity, organism-based; design: dose 300 mg/kg, route intraperitoneal; details: in vivo; how it was run: as §2
[7] = tested on: Mus musculus; test: Anticonvulsant activity in mouse assessed as protection against maximal electroshock-induced seizures at 300 mg/kg, ip after 0.5 hrs; assay type: functional, organism-based; design: dose 300 mg/kg; how it was run: as §1
[8] = tested on: Mus musculus; test: Anticonvulsant activity in mouse assessed as protection against subcutaneous pentylenetetrazole-induced seizures at 30 mg/kg, ip after 4 hrs; assay type: functional, organism-based; design: dose 30 mg/kg; how it was run: as §3
[9] = tested on: Mus musculus; test: Neurotoxicity in mouse assessed as motor impairment at 100 mg/kg, ip after 0.5 hrs by rotarod test; assay type: toxicity, organism-based; design: dose 100 mg/kg, route intraperitoneal; details: in vivo; how it was run: as §2
[10] = tested on: Mus musculus; test: Anticonvulsant activity in mouse assessed as protection against maximal electroshock-induced seizures at 100 mg/kg, ip after 0.5 hrs; assay type: functional, organism-based; design: dose 100 mg/kg; how it was run: as §1
[11] = tested on: Mus musculus; test: Anticonvulsant activity in mouse assessed as protection against maximal electroshock-induced seizures at 30 mg/kg, ip after 4 hrs; assay type: functional, organism-based; design: dose 30 mg/kg; how it was run: as §1
[12] = tested on: Mus musculus; test: Neurotoxicity in mouse assessed as motor impairment at 30 mg/kg, ip after 4 hrs by rotarod test; assay type: toxicity, organism-based; design: dose 30 mg/kg, route intraperitoneal; details: in vivo; how it was run: as §2
[13] = tested on: Mus musculus; test: Anticonvulsant activity in mouse assessed as protection against subcutaneous pentylenetetrazole-induced seizures at 30 mg/kg, ip after 0.5 hrs; assay type: functional, organism-based; design: dose 30 mg/kg; how it was run: as §3
[14] = tested on: Mus musculus; test: Anticonvulsant activity in mouse assessed as protection against maximal electroshock-induced seizures at 300 mg/kg, ip after 4 hrs; assay type: functional, organism-based; design: dose 300 mg/kg; how it was run: as §1
[15] = tested on: Mus musculus; test: Neurotoxicity in mouse assessed as motor impairment at 300 mg/kg, ip after 0.5 hrs by rotarod test; assay type: toxicity, organism-based; design: dose 300 mg/kg, route intraperitoneal; details: in vivo; how it was run: as §2
[16] = tested on: Mus musculus; test: Anticonvulsant activity in mouse assessed as protection against subcutaneous pentylenetetrazole-induced seizures at 100 mg/kg, ip after 0.5 hrs; assay type: functional, organism-based; design: dose 100 mg/kg; how it was run: as §3
[17] = tested on: Mus musculus; test: Neurotoxicity in mouse assessed as motor impairment at 30 mg/kg, ip after 0.5 hrs by rotarod test; assay type: toxicity, organism-based; design: dose 30 mg/kg, route intraperitoneal; details: in vivo; how it was run: as §2
[18] = tested on: Mus musculus; test: Anticonvulsant activity in mouse assessed as protection against subcutaneous pentylenetetrazole-induced seizures at 300 mg/kg, ip after 4 hrs; assay type: functional, organism-based; design: dose 300 mg/kg; how it was run: as §3
[19] = tested on: Mus musculus; test: Neurotoxicity in mouse assessed as mortality at 300 mg/kg, ip after 0.5 hrs by rotarod test; assay type: toxicity, organism-based; design: dose 300 mg/kg, route intraperitoneal; details: in vivo
[20] = tested on: Mus musculus; test: Neurotoxicity in mouse assessed as mortality at 300 mg/kg, ip after 4 hrs by rotarod test; assay type: toxicity, organism-based; design: dose 300 mg/kg, route intraperitoneal; details: in vivo

| Structure (SMILES) | Activity [1] | Activity [2] | Activity [3] | Activity [4] | Activity [5] | Activity [6] | Activity [7] | Activity [8] | Activity [9] | Activity [10] | Activity [11] | Activity [12] | Activity [13] | Activity [14] | Activity [15] | Activity [16] | Activity [17] | Activity [18] | Activity [19] | Activity [20] |
| --- | --- | --- | --- | --- | --- | --- | --- | --- | --- | --- | --- | --- | --- | --- | --- | --- | --- | --- | --- | --- |
| O=C(O/N=C(\Cn1ccnc1)c1ccc2ccccc2c1)c1cccc(Br)c1 | inactive | Non-toxic | inactive | inactive | inactive | Non-toxic | Active | inactive | Non-toxic | Active | inactive | Non-toxic | inactive | inactive | Non-toxic | inactive | Non-toxic | inactive | – | – |
| CCCC(=O)O/N=C(\Cn1ccnc1)c1ccc2ccccc2c1.Cl | Active | Non-toxic | inactive | inactive | inactive | Non-toxic | Active | inactive | Non-toxic | Active | inactive | Non-toxic | inactive | Active | Toxic | inactive | Non-toxic | Active | – | – |
| COc1ccccc1C(=O)O/N=C(\Cn1ccnc1)c1ccc2ccccc2c1 | inactive | Non-toxic | Active | Active | inactive | Non-toxic | Active | inactive | Non-toxic | Active | Active | Non-toxic | inactive | Active | Non-toxic | Active | Non-toxic | inactive | – | – |
| COc1cccc(C(=O)O/N=C(\Cn2ccnc2)c2ccc3ccccc3c2)c1 | inactive | Non-toxic | inactive | inactive | inactive | Non-toxic | Active | inactive | Non-toxic | inactive | inactive | Non-toxic | inactive | inactive | Non-toxic | inactive | Non-toxic | inactive | – | – |
| Cl.O=C(ON=C(Cn1ccnc1)c1ccc2ccccc2c1)C1CCCCC1 (mixture of isomers) | inactive | Non-toxic | inactive | Active | inactive | Non-toxic | Active | inactive | Non-toxic | Active | inactive | Non-toxic | inactive | inactive | Non-toxic | Active | Non-toxic | inactive | – | – |
| CCC(=O)O/N=C(\Cn1ccnc1)c1ccc2ccccc2c1.Cl | inactive | Non-toxic | inactive | Active | inactive | Non-toxic | Active | inactive | Non-toxic | Active | inactive | Non-toxic | inactive | inactive | Non-toxic | inactive | Non-toxic | inactive | – | – |
| O=C(CCC(=O)c1ccccc1)O/N=C(\Cn1ccnc1)c1ccc2ccccc2c1 | Active | Non-toxic | Active | inactive | inactive | – | inactive | inactive | Non-toxic | Active | Active | Non-toxic | inactive | inactive | – | inactive | Non-toxic | – | Toxic | Toxic |
| Cc1ccccc1C(=O)O/N=C(\Cn1ccnc1)c1ccc2ccccc2c1 | inactive | Non-toxic | inactive | inactive | inactive | Non-toxic | Active | inactive | Non-toxic | inactive | inactive | Non-toxic | inactive | Active | Non-toxic | inactive | Non-toxic | inactive | – | – |
